Data taken from publication PMC3672268 (Molecular pharmaceutics, 2013).

B1: SCGB3A2: purified recombinant mouse secretoglobin 3A2 protein, given as treatment for PF (protein, UniProt Q920H1 22-91, looked up)
Secretoglobin family 3A …: LLINRLPVVDKLPVPLDDIIPSFDPLKMLLKTLGISVEHLVTGLKKCVDELGPEASEAVKKLLEALSHLV

What was measured:
Assay type in all cases: in vivo, C57BL/6N mice
[1] = Body weight in BLM-induced mouse PF model; details: mice that received BLM, no SCGB3A2 treatment
Summary of the method: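 C57BL/6N mice (7–8 weeks old, n = 10 per group) received one intratracheal dose of BLM (1.5 units/kg) by intubation, or PBS as control. Body weight was tracked over the 21-day study and expressed relative to the group's average day 0 weight, which was set as 100%.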

Mmp2 mRNA = experiment: Quantitative RT-PCR of Mmp2 mRNA in lungs of PF model; details: for increase of Mmp2 mRNA level vs PBS-treated control lungs: qRT-PCR normalised to β-actin, mean ± SD
Summary of the method: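 Mouse lung Mmp2 mRNA was measured by qRT-PCR (Superscript II RT) with gene-specific Mmp2 and β-actin primers. Cycling was 50 °C for 2 min and 95 °C for 10 min, then 40 cycles of 95 °C for 15 s and 60 °C for 40 s. Values were normalised to β-actin by ΔΔCt, with day-21 PBS lungs set as 1. Samples were taken on days 7/14/21 post-BLM; mean ± SD.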

collagen fibers = experiment: Masson's trichrome staining of collagen in lung sections; details: day 21; SCGB3A2 0.25 mg/kg/day i.v. for five days from day 7 after BLM
Summary of the method: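 Lungs were inflated and fixed in 4% paraformaldehyde, embedded in paraffin, cut into 4-μm whole-lung sections and stained with Masson's trichrome (collagen blue), with H&E alongside. Lungs were collected on day 21.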

MMP-2 [2] = experiment: Western blot of active MMP-2 protein in lungs; details: day 21 PF model, SCGB3A2-treated
Summary of the method: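 Minced lung was lysed in RIPA buffer (Tris, NaCl, SDS, deoxycholate, Triton X-100, EDTA, NaF, orthovanadate) with protease inhibitors. Lysates were reduced, run on 10% SDS-PAGE, transferred to PVDF and blocked in TBS-Tween with 5% milk. Blots were probed with rabbit anti-MMP-2 ([…]) and β-actin, then an HRP secondary, and read by chemiluminescence on film or imager. Lungs were taken on day 21.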

MMP-2 [3] = target: MMP-2 (Mus musculus, UniProt P33434); experiment: Fluorescence microscopy of cleaved MMP-P12 in lung sections; details: SCGB3A2-treated lung sections
Summary of the method: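 Fibrotic mouse lungs were frozen, and 10 μm sections were air-dried, fixed in cold acetone for 20 min, air-dried for 30 min at RT and blocked with 10% BSA for 30 min. Sections were incubated with rabbit anti-MMP2 (10 μg/mL) for 60 min at RT in the dark, then Cy3 donkey anti-rabbit, and mounted in DAPI. Cy5.5 from the cleaved probe was viewed directly by epifluorescence at ×400.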

Chain of MMP-2 (Mus musculus, UniProt P33434) (P33434 110-662): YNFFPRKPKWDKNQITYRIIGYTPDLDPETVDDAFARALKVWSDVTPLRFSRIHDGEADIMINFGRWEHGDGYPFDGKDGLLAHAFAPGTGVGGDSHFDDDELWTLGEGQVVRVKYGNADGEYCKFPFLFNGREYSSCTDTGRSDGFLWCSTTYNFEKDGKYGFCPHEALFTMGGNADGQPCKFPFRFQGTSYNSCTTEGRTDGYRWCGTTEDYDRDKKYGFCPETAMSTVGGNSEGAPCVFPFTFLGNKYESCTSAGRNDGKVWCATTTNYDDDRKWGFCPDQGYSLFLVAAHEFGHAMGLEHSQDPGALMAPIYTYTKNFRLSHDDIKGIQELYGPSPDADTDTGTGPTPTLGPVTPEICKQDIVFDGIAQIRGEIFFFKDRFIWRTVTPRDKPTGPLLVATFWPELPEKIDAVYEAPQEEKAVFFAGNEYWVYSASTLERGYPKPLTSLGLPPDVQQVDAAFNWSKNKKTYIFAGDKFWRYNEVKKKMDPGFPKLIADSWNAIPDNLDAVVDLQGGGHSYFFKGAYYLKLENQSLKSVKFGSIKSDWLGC

Molecule | body weight loss by day 21 [1] | increase of Mmp2 mRNA level vs PBS-treated control lungs (Mmp2 mRNA; day 7 post-BLM administration) | increase of Mmp2 mRNA level vs PBS-treated control lungs (Mmp2 mRNA; day 14 post-BLM administration) | increase of Mmp2 mRNA level vs PBS-treated control lungs (Mmp2 mRNA; day 21 post-BLM administration) | Mmp2 mRNA expression vs no treatment group (Mmp2 mRNA; day 21 PF model, SCGB3A2-treated, qRT-PCR) | collagen expression in lungs vs BLM only-treated group (collagen fibers) | active MMP-2 protein expression vs no treatment group (MMP-2 [2]) | MMP-P12 cleavage (green) and MMP-2 (red) signals in lung sections (MMP-2 [3])
bleomycin [BLM] | ~ 20% | 4.25±0.84 folds | 6±1.05 folds | 9±1.87 folds |  |  |  | 
B1 |  |  |  |  | decreased | much lower | decreased | weak
